Measurements published in publication PMC3375352 (Journal of Medicinal Chemistry, 2012).

What was measured:
[1] = cited from earlier work
[2] = tested on: U2OS (human osteosarcoma); test: MTT cytotoxicity assay, U2OS; type: cell-based; settings: read-out: IC50 U2OS, 72 h continuous treatment
Summary of the method: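 Cells were grown as adherent monolayers in DMEM with 10% FBS and 1% penicillin/streptomycin at 37 °C, humidified 5% CO₂. 2000 cells/well were seeded and left for 24 h. Medium was replaced with test compound dilutions from 1–3 mM aqueous stocks for 72 h. MTT (0.8 mg/mL in DMEM) was added for 4 h, and formazan was dissolved in DMSO with 10% pH 10.5 glycine buffer. A555 was normalised to Pt-free controls and IC50 interpolated from % viability curves. Values are means of ≥3 independent experiments, each with six replicates per concentration; errors are standard deviations.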

[3] = tested on: nuclear DNA of HeLa cells; test: intracellular DNA platination by GFAAS; type: cell-based, human; settings: 100 µM for 4 h, then 16 h in platinum-free medium
Summary of the method: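 Five million HeLa cells were seeded, treated next day, and floating plus attached cells were pooled (trypsin), pelleted at 4 °C and washed with ice-cold PBS. Cells were lysed in DNAzol with 100 µg/mL RNase A. DNA was ethanol-precipitated, redissolved in 8 mM NaOH and quantified by UV-visible spectroscopy, and Pt was measured by GFAAS (pmol Pt/µg DNA). Values are means ± SD of ≥3 experiments.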

HeLa cells = test: cellular platinum uptake by GFAAS; type: cell-based, human; settings: 10 µM, 4 h exposure
Summary of the method: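 HeLa cells were seeded at 3×10⁵ cells/well, grown 48 h, then exposed to test compound (10 µM final) for 4 h. Cell-free medium wells served as blanks for nonspecific Pt adsorption, and parallel wells were trypsinised and counted with trypan blue. Wells were washed twice with pH 7.4 PBS and digested in hot (≈90 °C) concentrated nitric acid for 2 h. Pt was measured by GFAAS, blank-subtracted and normalised per cell; errors were derived by error propagation.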

SMILES	stability in water [1]	IC50 [2] [µM]	Pt/DNA [3] [pmol/µg]	HeLa Cellular Uptake (HeLa cells) [ng Pt/10^6 cells]
N.N.O=C([O-])C1(C(=O)[O-])CCC1.[Pt+2] [carboplatin]	stable for up 60 d	–	–	–
N.N.[Cl][Pt][Cl] [cisplatin, cis-diamminedichloroplatinum(II)]	–	5 ± 2	1.58 ± 0.97	14 ± 2
